According to ChEMBL document CHEMBL1129500, “Substituted 2,5'-Bi-1H-benzimidazoles: topoisomerase I inhibition and cytotoxicity” (J Med Chem, 1996):

Assays:
RPMI 8402 = assay: Cytotoxicity against human lymphoblast cell line RPMI 8402; format: functional, cell-based
Summary of the method: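 RPMI 8402 human lymphoblasts grown in suspension at 37 °C, 5% CO2, in RPMI with 10% heat-inactivated FBS, 2 mM L-glutamine, penicillin and streptomycin. Seeded at 2000 cells/well and exposed to drug continuously for 4 days. Viability read by MTT tetrazolium microtiter assay, giving IC50. Highest dose tested 25 µM.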

[1] = system: DNA topoisomerase 1 (Bos taurus); assay: Effective concentration against Topoisomerase-I (purified from calf thymus gland) mediated DNA cleavage relative to Hoechst 33342

Row | REC [1] | SMILES | IC50 (RPMI 8402) [nM]
1 | 1 | Cc1ccc(-c2nc3cc(-c4nc5cc(C#N)ccc5[nH]4)ccc3[nH]2)cc1 | 570
2 | 10 | N#Cc1ccc2[nH]c(-c3ccc4[nH]c(-c5cccc6ccccc56)nc4c3)nc2c1 | 650
3 | 100 | Cc1cccc(-c2nc3cc(-c4nc5cc(C(N)=O)ccc5[nH]4)ccc3[nH]2)c1 | 8200
4 | > 100 | N#Cc1ccc2[nH]c(-c3ccc4[nH]c(-c5ccccc5)nc4c3)nc2c1 | > 25000
5 | 10 | Cc1ccc(-c2nc3cc(-c4nc5cc(C(N)=O)ccc5[nH]4)ccc3[nH]2)cc1 | > 25000
6 | 10 | N#Cc1ccc2[nH]c(-c3ccc4[nH]c(-c5ccc6ccccc6c5)nc4c3)nc2c1 | 130
7 | > 100 | Cc1ccccc1-c1nc2cc(-c3nc4cc(C#N)ccc4[nH]3)ccc2[nH]1 | 1200
8 | 100 | Cc1cccc(-c2nc3cc(-c4nc5cc(C#N)ccc5[nH]4)ccc3[nH]2)c1 | 860
9 | 1 | Cc1ccc(-c2nc3cc(-c4nc5cc(N6CCN(C)CC6)ccc5[nH]4)ccc3[nH]2)cc1 | 830

Second part, the compound before the results:

Row | SMILES | REC [1] | IC50 (RPMI 8402) [nM]
10 | NC(=O)c1ccc2[nH]c(-c3ccc4[nH]c(-c5cccc6ccccc56)nc4c3)nc2c1 | 20 | 3700
11 | Cc1cccc(-c2nc3cc(-c4nc5cc(N6CCN(C)CC6)ccc5[nH]4)ccc3[nH]2)c1 | 1 | 360
12 | Cc1ccccc1-c1nc2cc(-c3nc4cc(C(N)=O)ccc4[nH]3)ccc2[nH]1 | 100 | 8200
13 | NC(=O)c1ccc2[nH]c(-c3ccc4[nH]c(-c5ccccc5)nc4c3)nc2c1 | 10 | > 25000
14 | Cc1ccccc1-c1nc2cc(-c3nc4cc(N5CCN(C)CC5)ccc4[nH]3)ccc2[nH]1 | 10 | 590
15 | NC(=O)c1ccc2[nH]c(-c3ccc4[nH]c(-c5ccc6ccccc6c5)nc4c3)nc2c1 | 100 | 740
16 | CN1CCN(c2ccc3[nH]c(-c4ccc5[nH]c(-c6ccccc6)nc5c4)nc3c2)CC1 | 1 | 490
17 | CN1CCN(c2ccc3[nH]c(-c4ccc5[nH]c(-c6ccc7ccccc7c6)nc5c4)nc3c2)CC1 | 10 | 110
18 | CN1CCN(c2ccc3[nH]c(-c4ccc5[nH]c(-c6cccc7ccccc67)nc5c4)nc3c2)CC1 | 20 | 330
